M1 PAM parental – nonselective activator or artifact in parental CHO-K1 calcium assay. ATP EC20, Fluo-8 calcium fluorescence; 0% at ATP EC20, 100% at ATP max. AID 602247. activation, % at 3 µM. 360,000 compounds, 0.02% hits;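 active = activation above the run cutoff, the mean activation of all test compounds plus 3 SD, cut at about 40% in these data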;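 also: peak over basal fluorescence ratio in a 140 s read after ATP addition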
CHO-K1 Ca ag – nonselective activator or artifact in parental CHO-K1 cells; Fluo-8 calcium fluorescence; scaled to maximal ATP response, vehicle zero; activation, % at 3 µM; 360,000 compounds, 0.48% hits; AID 602248; in the data active = activation above about 15%;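 also: untransfected CHO-K1 host cells lacking M1 receptor as counterscreen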
CHO-K1 Ca antag – nonselective inhibitor or artifact in parental CHO-K1 cells | AID 602250 | 360,000 compounds, 0.6% hits | inhibition, % at 3 µM | ATP-induced calcium, Fluo-8 fluorescence;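 active = inhibition above a per-plate cutoff, the plate's mean sample inhibition plus 3 SD, cut at about 24% in these data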
CHO parental Ca – counter-screen for OX1R antagonists: effect in parental CHO cells; parental CHO-K1, ATP-induced calcium, Fluo-8 fluorescence; AID 463079; 330,000 compounds, 0.63% hits; inhibition, % at 5.6 µM;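 active = inhibition above that plate's mean sample inhibition plus 3 SD, cut at about 26% in these data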
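Test system: untransfected parental CHO cell line; also added: ATP stimulus; dosing: 5.6 µM, single dose; signal: calcium-sensitive Fluo-8 fluorescence; measure: percent inhibition of ATP-evoked calcium rise, normalized to controls; benchmarks: low control ATP plus DMSO, high control DMSO only; replication: one well per compound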
OX1R antag-1 – blocks the human orexin 1 receptor; 330,000 compounds, 0.43% hits; CHO/OX1R cells, Fluo-8 calcium fluorescence, orexin A; inhibition, % at 5 µM; AID 434989; O43613;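 active = inhibition above its plate's threshold, mean inhibition of all tested compounds on the plate plus 3 SD, cut at about 37% in these data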
Target sequence (O43613 whole entry, looked up): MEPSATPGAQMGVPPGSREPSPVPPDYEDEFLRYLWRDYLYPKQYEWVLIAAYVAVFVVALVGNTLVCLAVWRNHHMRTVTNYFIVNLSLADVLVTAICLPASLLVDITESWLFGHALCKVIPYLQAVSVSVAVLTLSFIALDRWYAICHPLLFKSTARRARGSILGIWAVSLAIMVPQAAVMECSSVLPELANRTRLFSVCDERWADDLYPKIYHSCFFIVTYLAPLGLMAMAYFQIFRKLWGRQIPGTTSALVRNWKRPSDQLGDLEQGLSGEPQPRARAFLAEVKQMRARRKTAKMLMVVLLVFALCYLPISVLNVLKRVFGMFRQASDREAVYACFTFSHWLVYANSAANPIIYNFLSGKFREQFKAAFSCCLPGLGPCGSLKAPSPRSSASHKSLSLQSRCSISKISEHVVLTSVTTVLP
OX1R antag-2 – antagonists of human orexin 1 receptor (OX1R) | O43613 | AID 485270 | 330,000 compounds, 1.8% hits | OX1R-expressing cells, FRET antagonist read-out | inhibition, % at 6.6 µM; in the data active = inhibition mostly above about 38%, no sharp cut-off; inactive = mostly below about 40%
Of the large screens only hits and unclear results are named; the others gave an inactive call. Most compounds without a hit are left out; they make up all but 2.9% or so of the library.

Cn1nnnc1SCC(=O)Nc1ccc(S(=O)(=O)N2CCOCC2)cc1	none
C[C@H]1Oc2ccccc2C(=O)C1C(=O)c1ccccc1 (some centres undefined)	none
COc1ccc(NC(=O)c2ccc3ccccc3c2OC)cc1	CHO-K1 Ca ag 22
Cc1cccc(C)c1Nc1nnc(SCc2cc([N+](=O)[O-])cc3c2OCOC3)s1	none
OCCN=c1cc(-c2ccccc2)oc2ccc(Cl)cc12	OX1R antag-2 47
CC1=C/C(=C(/c2cc(C)c(O)c(Br)c2)c2ccccc2S(=O)(=O)O)C=C(Br)C1=O	OX1R antag-2 41
COc1ccc(CC(=O)Nc2ccc(NC(=O)c3ccccc3F)cc2)cc1	CHO parental Ca 58
O=C(Nc1ccc([N+](=O)[O-])cc1)Nc1nc(-c2ccc(Cl)s2)cs1	CHO-K1 Ca antag 34, CHO parental Ca 57
O=C(Nc1ccc(Cl)c(Cl)c1)OCc1cccnc1	CHO-K1 Ca antag 27, CHO parental Ca 76, OX1R antag-2 75
O=C(N[C@@H]1c2ccccc2CC[C@@H]1OCc1ccccc1)c1ccc(C(F)(F)F)cc1	none
COc1ccc(NC(=O)C2CCCN2C(=O)NC2CCCCC2)cc1 (centres undefined)	none
Cc1ccnc(N/C=C(\C#N)c2nc(-c3cccc(Br)c3)cs2)c1	CHO-K1 Ca ag 85, CHO-K1 Ca antag 39
c1ccc(-c2nc3nonc3nc2-c2ccccc2)cc1	OX1R antag-2 40
Cn1c(=O)n(-c2cccc(Cl)c2)c(=O)c2c3c(sc21)COC(C)(C)C3	CHO-K1 Ca antag 29.7
O=S(=O)(c1ccc(NC(=S)N/N=C/c2ccc(O)c(O)c2)cc1)N1CCOCC1	none
Cc1ccc(-n2nc(C(=O)O)c(C)c(C#N)c2=O)cc1Cl	OX1R antag-2 51
O=C(Nc1ccc(Cl)cc1Cl)c1ccc2ncsc2c1	CHO-K1 Ca ag 21
CC(C)CC1C(C#N)=C(N)SC(N)=C1C#N	none
O=C(CSc1nnc(-c2cccnc2)n1-c1ccc(SC(F)F)cc1)N1CCCc2ccccc21	CHO-K1 Ca antag 24
Cc1nc2c(-c3ccc(F)cc3)c(C)nn2c(C)c1CCC(=O)Nc1ccccc1F	none
CN(c1ccccc1)c1ccc(/C=C/[N+](=O)[O-])cc1	CHO-K1 Ca ag 20, CHO-K1 Ca antag 28, CHO parental Ca 63, OX1R antag-1 78
O=C(N/N=C/c1cc([N+](=O)[O-])ccc1Cl)c1cnccn1	OX1R antag-2 71
Cc1cc(-c2ccc(C)c(S(=O)(=O)NCc3cccc(Br)c3)c2)on1	OX1R antag-2 38
CN(CC(=O)Nc1ccc(Cl)cc1)C(=O)c1cccc(S(=O)(=O)N2CCN(Cc3ccccc3)CC2)c1	CHO parental Ca 37.1
O=C(OCc1ccc([N+](=O)[O-])cc1)c1cc(=O)c2ccccc2o1	none
C=CCn1c(=N)c(C(=O)NCCCOC)cc2c(=O)n3cccc(C)c3nc21	OX1R antag-2 61.0
NC1=C(Br)C(=O)c2ccccc2C1=O	OX1R antag-2 72
O=C(O)c1cccc(NC(=S)NC(NC(=O)c2cccc([N+](=O)[O-])c2)C(Cl)(Cl)Cl)c1 (centres undefined)	none
Cc1ccc(NC2=CC(=O)C(=O)c3ccccc32)c(C)c1	none
Cc1ccc(C(=O)Nc2cccc(C(F)(F)F)c2)cc1NC(=O)c1csc(-c2ccncc2)n1	none
O=C(NCc1ccco1)c1nnc(Cc2ccc(Cl)cc2)o1	none
CCN1C(=O)[C@H]2[C@@H](c3ccc(C)cc3)N3C(=O)N(c4ccccc4)C(=O)[C@@]3(Cc3ccc(Cl)cc3)[C@H]2C1=O	OX1R antag-2 63
COc1cccc(/C=N/NC(=O)CNC(=O)c2ccc(S(=O)(=O)N3CCCC3)cc2)c1OC	none
COc1ccc(CN2CN(S(=O)(=O)c3ccccc3)c3nc4ccccc4nc32)cc1	none
COc1ccccc1NC(=O)CN(c1ccccc1)S(=O)(=O)c1ccccc1	none
Cc1ccc2c(c1)CCCN2S(=O)(=O)c1cccc(C(=O)Nc2ccccc2C(=O)O)c1	OX1R antag-2 57.5
Cc1csc2ncnc(N3CCN(S(=O)(=O)c4cccc(C(F)(F)F)c4)CC3)c12	CHO-K1 Ca antag 26, CHO parental Ca 59, OX1R antag-2 56
CC(NCCCSc1ccccc1)C(O)c1ccc(O)cc1 (centres undefined)	none (no result: CHO parental Ca, OX1R antag-1, OX1R antag-2)
Cc1sc2cc3c(c(C(=O)c4ccccc4)[n+]2c1C)-c1cccc2cccc-3c12	none (no result: M1 PAM parental, CHO-K1 Ca ag, CHO-K1 Ca antag)
Cc1ccc(S(=O)(=O)N2CCC[C@H]2C(=O)Nc2ccccc2C)cc1	OX1R antag-2 47.5
COc1ccc(OCC(O)CN(C2CCCCC2)C2CCCCC2)cc1 (centres undefined)	CHO-K1 Ca antag 26
O=C(OCc1ccc(F)cc1)c1cccnc1Cl	none
O=C(NNC(=O)c1cc([N+](=O)[O-])ccc1Cl)c1cccs1	OX1R antag-2 46
COc1ccc(-c2cc(C)no2)cc1S(=O)(=O)N1CCOc2ccccc21	none
CC1(c2ccccc2Cl)NC(=O)N(CC(=O)NCc2ccco2)C1=O (centres undefined)	none
N#Cc1ccsc1NC(=O)C1CCN(C(=O)c2ccc(Cl)cc2)CC1	none
Cc1ccc(C(C)C)cc1NC(=O)Nc1ccc([N+](=O)[O-])cc1	CHO parental Ca 55
O=C(O)c1cccc(N2C(=O)c3ccc(Oc4ccc(Cl)cc4)cc3C2=O)c1	none
CCCCOc1ccc(C(=O)NCC(=O)NC2CCC(C)CC2)cc1 (centres undefined)	none
Cc1onc(-c2ccccc2)c1C(=O)NNC(=S)NC(=O)/C=C/c1ccccc1	CHO-K1 Ca ag 21
CC1Cc2ccccc2N1C(=O)COC(=O)Cc1ccc(F)cc1 (centres undefined)	none
COc1ccc(CCNC(=O)c2cc3c(=O)n4ccccc4nc3n(CCCN3CCOCC3)c2=N)cc1OC	OX1R antag-2 73.6
Cc1cc(C)cc(NS(=O)(=O)c2ccc3[nH]cc(C(=O)N4CCc5ccccc54)c(=O)c3c2)c1	none
CC(C)CC(=O)NC(=S)Nc1sc2c(c1C(N)=O)CCC2	CHO-K1 Ca antag 37.7
O=c1[nH][nH]c(=S)n1C1CCCCC1	none (no result: M1 PAM parental, CHO-K1 Ca ag, CHO-K1 Ca antag)
CCn1c(SCC(=O)N(C)CC(=O)Nc2cccc(OC)c2)nnc1-c1ccco1	OX1R antag-2 40
COc1ccc(NC(=O)CN(C)CC(=O)Nc2sc3c(c2C#N)CCC3)cc1	none
O=[N+]([O-])c1ccc(C2=NN(c3ccccc3)C(c3ccco3)C2)cc1 (centres undefined)	CHO-K1 Ca ag 71, CHO-K1 Ca antag 59 (no result: CHO parental Ca, OX1R antag-1, OX1R antag-2)
CN1CCN(C(=S)c2cn(CCOc3ccccc3F)c3ccccc23)CC1	none
CCN(CC)C(=O)CSc1nnnn1-c1ccc(F)c(Cl)c1	none
CCn1c(SCC(=O)NCCc2ccc(F)cc2)nnc1-c1cccs1	CHO-K1 Ca antag 25.9
Cc1ccc(CNC(=O)c2nnc(Cc3ccc(Cl)cc3)o2)cc1	CHO parental Ca 43.5
Cc1cccc(/C=N/NC(=O)c2cc(C)nc3ccccc23)n1	none
CC(=O)c1c(C)[nH]c(C(=O)OCC(=O)Nc2cc(S(=O)(=O)N3CCCC3)ccc2Cl)c1C	none
Nc1ccc2ccc(O)cc2c1	none (no result: CHO parental Ca, OX1R antag-1, OX1R antag-2)
